According to ChEMBL document CHEMBL1148007, “Synthesis of new S-derivatives of clubbed triazolyl thiazole as anti-Mycobacterium tuberculosis agents” (Bioorg Med Chem, 2007):

What was measured:
Staphylococcus aureus = test: Antibacterial activity against Staphylococcus aureus at 50 to 100 uM after 24 hrs by well diffusion method; format: functional
Summary of the method: (§1)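 Nutrient agar plates with 10 mm wells cut by cork borer; 24-h subcultured bacteria swabbed on. Compounds dissolved in chloroform, 50 to 100 μM added to wells, gentamycin as standard. Incubated 24 h at 24–28 °C; inhibition zone diameter measured and converted to percent inhibition.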

Salmonella typhi = test: Antibacterial activity against Salmonella typhi at 50 to 100 uM after 24 hrs by well diffusion method; format: functional, Salmonella enterica subsp. enterica serovar Typhi; set-up: unit not given here; summary of the method: as §1
[1] = system: Mycobacterium tuberculosis; test: Antitubercular activity against Mycobacterium tuberculosis H37Rv at 6.25 ug/mL by MABA assay; format: functional; settings: read-out: GI
Summary of the method: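 Primary screen against M. tuberculosis H37Rv (ATCC 27294) in BACTEC 12B medium by broth microdilution Microplate Alamar Blue Assay; fluorescent compounds run instead in BACTEC 460 radiometric system. Compounds above 95% inhibition counted active.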

[2] = system: Mycobacterium tuberculosis; test: Antitubercular activity against Mycobacterium tuberculosis H37Rv by MABA assay; format: functional
Summary of the method: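 Actives re-tested at lower concentrations against H37Rv (ATCC 27294) in BACTEC 12B medium by Microplate Alamar Blue Assay. MIC taken as lowest concentration giving […] fluorescence reduction versus controls; rifampin reference.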

Escherichia coli = test: Antibacterial activity against Escherichia coli at 50 to 100 uM after 24 hrs by well diffusion method; format: functional; summary of the method: as §1
[3] = Cytotoxicity against Vero-C1008 cells at 6.25 to 50 ug/mL by neutral red uptake assay; format: cell-based; settings: chlorocebus sabaeus
Summary of the method: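 Vero-C-1008 cells exposed to 6.25 to 50 μg/mL compound; viability read by neutral red uptake.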

Pseudomonas aeruginosa = test: Antibacterial activity against Pseudomonas aeruginosa at 50 to 100 uM after 24 hrs by well diffusion method; format: functional; summary of the method: as §1

Row | Compound | inhibition zone (Staphylococcus aureus) [mm] | Inhibition (Salmonella typhi) | inhibition of growth at 6.25 µg/mL [1] [%] | MIC [2] | inhibition zone (Escherichia coli) [mm] | Activity [3] | inhibition zone (Pseudomonas aeruginosa) [mm]
1 | O=C(CSc1nnc(Cc2csc(NC(=O)CCl)n2)n1NC(=O)c1ccc(Cl)cc1)N/N=C/c1ccccc1 | 24 | 17 | 96 | 3.13 µM | 19 | Non-toxic | 19
2 | CC(=O)Nc1nc(Cc2nnc(S)n2NC(=O)c2cccc([N+](=O)[O-])c2)cs1 | 16 | 12 | 100 | 6.25 µM | 12 | Non-toxic | 16
3 | CC(=O)Nc1nc(Cc2nnc(SCC#N)n2NC(=O)c2ccc(Cl)cc2)cs1 | 28 | 24 | 96 | 3.13 µM | 23 | Non-toxic | 20
4 | CC(=O)Nc1nc(Cc2nnc(SCC(=O)NN)n2NC(=O)c2cccc([N+](=O)[O-])c2)cs1 | 19 | 17 | 100 | 6.25 µM | 22 | Non-toxic | 23
5 | N#CCSc1nnc(Cc2csc(NC(=O)c3ccccc3)n2)n1NC(=O)c1ccc(Cl)cc1 | 31 | 19 | 96 | 3.13 µM | 27 | Non-toxic | 27
6 | N#CCSc1nnc(Cc2csc(NCCC(=O)O)n2)n1NC(=O)c1ccc(Cl)cc1 | 30 | 25 | 100 | 3.13 µM | 21 | Non-toxic | 29
7 | CC(=O)Nc1nc(Cc2nnc(S)n2NC(=O)c2ccc(Cl)cc2)cs1 | 16 | 16 | 96 | 6.25 µM | 20 | Non-toxic | 16
8 | O=C(O)CCNc1nc(Cc2nnc(SCC(=O)N/N=C/c3ccccc3)n2NC(=O)c2ccc(Cl)cc2)cs1 | 22 | 22 | 96 | 3.13 µM | 18 | Non-toxic | 27
9 | NNC(=O)CSc1nnc(Cc2csc(NC(=O)CCl)n2)n1NC(=O)c1cccc([N+](=O)[O-])c1 | 29 | 18 | 96 | 6.25 µM | 19 | Non-toxic | 20
10 | N#CCSc1nnc(Cc2csc(NCCC(=O)O)n2)n1NC(=O)c1cccc([N+](=O)[O-])c1 | 25 | 24 | 96 | < 6.25 µg/mL | 24 | Non-toxic | 23
11 | NNC(=O)CSc1nnc(Cc2csc(NC(=O)c3ccccc3)n2)n1NC(=O)c1ccc(Cl)cc1 | 32 | 24 | 96 | 6.25 µM | 26 | Non-toxic | 32
12 | O=C(Nc1nc(Cc2nnc(S)n2NC(=O)c2ccc(Cl)cc2)cs1)c1ccccc1 | 16 | 18 | 96 | 6.25 µM | 10 | Non-toxic | 10
13 | CC(=O)Nc1nc(Cc2nnc(SCC(=O)N/N=C/c3ccccc3)n2NC(=O)c2cccc([N+](=O)[O-])c2)cs1 | 30 | 26 | 100 | 0.78 µM | 24 | Non-toxic | 31
14 | N#CCSc1nnc(Cc2csc(NC(=O)CCl)n2)n1NC(=O)c1ccc(Cl)cc1 | 24 | 16 | 96 | 3.13 µM | 26 | Non-toxic | 28
15 | O=C(Nc1nc(Cc2nnc(S)n2NC(=O)c2cccc([N+](=O)[O-])c2)cs1)c1ccccc1 | 11 | 12 | 96 | 6.25 µM | 16 | Non-toxic | 24
16 | Nn1c(S)nnc1Cc1csc(NC(=O)c2ccccc2)n1 | 22 | 14 | 96 | 6.25 µM | 18 | Non-toxic | 20
17 | O=C(CCl)Nc1nc(Cc2nnc(S)n2NC(=O)c2cccc([N+](=O)[O-])c2)cs1 | 22 | 16 | 96 | 6.25 µM | 20 | Non-toxic | 22
18 | N#CCSc1nnc(Cc2csc(NC(=O)c3ccccc3)n2)n1NC(=O)c1cccc([N+](=O)[O-])c1 | 28 | 17 | 96 | < 6.25 µg/mL | 22 | Non-toxic | 24
19 | N#CCSc1nnc(Cc2csc(NC(=O)CCl)n2)n1NC(=O)c1cccc([N+](=O)[O-])c1 | 24 | 24 | 100 | < 6.25 µg/mL | 19 | Non-toxic | 24
20 | NNC(=O)CSc1nnc(Cc2csc(NC(=O)CCl)n2)n1NC(=O)c1ccc(Cl)cc1 | 16 | 12 | 96 | 6.25 µM | 12 | Non-toxic | 18
21 | CC(=O)Nc1nc(Cc2nnc(SCC(=O)NN)n2NC(=O)c2ccc(Cl)cc2)cs1 | 16 | 14 | 96 | 6.25 µM | 12 | Non-toxic | 16
22 | O=C(O)CCNc1nc(Cc2nnc(SCC(=O)N/N=C/c3ccccc3)n2NC(=O)c2cccc([N+](=O)[O-])c2)cs1 | 30 | 27 | 96 | 1.56 µM | 26 | Non-toxic | 32
23 | CC(=O)NNC(=O)CSc1nnc(Cc2csc(NC(=O)CCl)n2)n1NC(=O)c1cccc([N+](=O)[O-])c1 | 27 | 24 |  | < 6.25 µg/mL | 18 | Non-toxic | 24
